Laboratory results reported in ChEMBL document CHEMBL5108089, “Structure-based discovery of potent inhibitors of Axl: design, synthesis, and biological evaluation” (RSC Med Chem, 2022).
The source made the active and inactive calls. The rule behind the calls is not given here.

Assays:
[1] = Half-life in Sprague-Dawley rat at 5 mg/kg, po measured upto 24 hrs by LC-MS/MS analysis; assay type: ADME, organism-based; settings: in vivo
[2] = test system: 143B; test: Antiproliferative activity against human 143B cells assessed as inhibition of cell growth incubated for 72 hrs by CCK-8 assay; assay type: functional
[3] = test system: EVSA-T; test: Antiproliferative activity against human EVSA-T cells assessed as inhibition of cell growth incubated for 72 hrs by CCK-8 assay; assay type: functional
[4] = Intrinsic clearance in rat; assay type: ADME
[5] = test system: Hep 3B2; test: Antiproliferative activity against human Hep 3B2.1-7 cells assessed as inhibition of cell growth incubated for 72 hrs by CCK-8 assay; assay type: functional; settings: Hep3B
[6] = Metabolic stability in human liver microsomes assessed as intrinsic clearance preincubated for 10 mins followed by NADPH addition and measured upto 60 mins by LC-MS/MS analysis; assay type: ADME, Microsome; settings: time < 70 min, read-out: CLH
[7] = test system: RS4-11; test: Antiproliferative activity against human RS4-11 cells assessed as inhibition of cell growth incubated for 72 hrs by CCK-8 assay; assay type: functional
How it was run: (§1)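 8000 cells/well. Test compound was serially diluted from a 10 uM top concentration and staurosporine from 1 uM. CC50 and maximum % inhibition are reported.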

[8] = test system: OVCAR-3; test: Antiproliferative activity against human OVCAR-3 cells assessed as inhibition of cell growth incubated for 72 hrs by CCK-8 assay; assay type: functional
[9] = Half-life in Sprague-Dawley rat at 1 mg/kg, iv measured upto 24 hrs by LC-MS/MS analysis; assay type: ADME, organism-based; settings: in vivo
[10] = test system: SW-620; test: Antiproliferative activity against human SW620 cells assessed as inhibition of cell growth incubated for 72 hrs by CCK-8 assay; assay type: functional
[11] = test system: HEL 92.1.7; test: Antiproliferative activity against human HEL 92.1.7 cells assessed as inhibition of cell growth incubated for 72 hrs by CCK-8 assay; assay type: functional; how it was run: as §1
[12] = test system: A-375; test: Antiproliferative activity against human A-375 cells assessed as inhibition of cell growth incubated for 72 hrs by CCK-8 assay; assay type: functional
[13] = molecular target: Tyrosine-protein kinase TXK (Homo sapiens) (UniProt P42681); test: Inhibition of Txk (unknown origin) at 1 uM relative to control
Sequence of Tyrosine-protein kinase TXK (Homo sapiens) (P42681 whole entry): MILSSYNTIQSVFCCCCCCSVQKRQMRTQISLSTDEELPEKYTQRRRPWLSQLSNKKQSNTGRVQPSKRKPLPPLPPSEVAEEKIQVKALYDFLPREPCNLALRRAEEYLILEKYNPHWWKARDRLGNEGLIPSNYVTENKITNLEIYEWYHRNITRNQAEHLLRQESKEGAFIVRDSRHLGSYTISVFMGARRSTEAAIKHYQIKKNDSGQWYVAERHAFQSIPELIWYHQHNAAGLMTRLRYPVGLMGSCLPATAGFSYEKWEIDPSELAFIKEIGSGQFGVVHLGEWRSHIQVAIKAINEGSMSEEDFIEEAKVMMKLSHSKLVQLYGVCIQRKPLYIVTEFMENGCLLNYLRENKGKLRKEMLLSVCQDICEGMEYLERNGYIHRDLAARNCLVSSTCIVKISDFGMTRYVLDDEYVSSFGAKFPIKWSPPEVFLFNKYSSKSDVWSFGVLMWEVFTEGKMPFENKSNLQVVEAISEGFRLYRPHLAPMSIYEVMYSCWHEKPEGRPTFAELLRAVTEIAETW

[14] = Metabolic stability in rat liver microsomes assessed as half-life preincubated for 10 mins followed by NADPH addition and measured upto 60 mins by LC-MS/MS analysis; assay type: ADME, Microsome; settings: time < 70 min
[15] = test system: CAKI-1; test: Antiproliferative activity against human CAKI-1 cells assessed as inhibition of cell growth incubated for 72 hrs by CCK-8 assay; assay type: functional
[16] = test system: Calu-3; test: Antiproliferative activity against human Calu-3 cells assessed as inhibition of cell growth incubated for 72 hrs by CCK-8 assay; assay type: functional
How it was run: (§2)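 Plated at 10000 cells/well. Dose series topped at 10 uM for test compound and at 1 uM for the staurosporine reference. Read-outs were CC50 and maximum % inhibition.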

[17] = test system: SNU-5; test: Antiproliferative activity against human SNU-5 cells assessed as inhibition of cell growth incubated for 72 hrs by CCK-8 assay; assay type: functional; how it was run: as §2
[18] = test system: CAL-27; test: Antiproliferative activity against human CAL-27 cells assessed as inhibition of cell growth incubated for 72 hrs by CCK-8 assay; assay type: functional
[19] = Antiproliferative activity against human T.Tn cells assessed as inhibition of cell growth incubated for 72 hrs by CCK-8 assay; assay type: functional
[20] = molecular target: Hepatocyte growth factor receptor (Homo sapiens) (UniProt P08581); test: Inhibition of Met (unknown origin) at 1 uM relative to control
Sequence of Hepatocyte growth factor receptor (Homo sapiens) (P08581 whole entry): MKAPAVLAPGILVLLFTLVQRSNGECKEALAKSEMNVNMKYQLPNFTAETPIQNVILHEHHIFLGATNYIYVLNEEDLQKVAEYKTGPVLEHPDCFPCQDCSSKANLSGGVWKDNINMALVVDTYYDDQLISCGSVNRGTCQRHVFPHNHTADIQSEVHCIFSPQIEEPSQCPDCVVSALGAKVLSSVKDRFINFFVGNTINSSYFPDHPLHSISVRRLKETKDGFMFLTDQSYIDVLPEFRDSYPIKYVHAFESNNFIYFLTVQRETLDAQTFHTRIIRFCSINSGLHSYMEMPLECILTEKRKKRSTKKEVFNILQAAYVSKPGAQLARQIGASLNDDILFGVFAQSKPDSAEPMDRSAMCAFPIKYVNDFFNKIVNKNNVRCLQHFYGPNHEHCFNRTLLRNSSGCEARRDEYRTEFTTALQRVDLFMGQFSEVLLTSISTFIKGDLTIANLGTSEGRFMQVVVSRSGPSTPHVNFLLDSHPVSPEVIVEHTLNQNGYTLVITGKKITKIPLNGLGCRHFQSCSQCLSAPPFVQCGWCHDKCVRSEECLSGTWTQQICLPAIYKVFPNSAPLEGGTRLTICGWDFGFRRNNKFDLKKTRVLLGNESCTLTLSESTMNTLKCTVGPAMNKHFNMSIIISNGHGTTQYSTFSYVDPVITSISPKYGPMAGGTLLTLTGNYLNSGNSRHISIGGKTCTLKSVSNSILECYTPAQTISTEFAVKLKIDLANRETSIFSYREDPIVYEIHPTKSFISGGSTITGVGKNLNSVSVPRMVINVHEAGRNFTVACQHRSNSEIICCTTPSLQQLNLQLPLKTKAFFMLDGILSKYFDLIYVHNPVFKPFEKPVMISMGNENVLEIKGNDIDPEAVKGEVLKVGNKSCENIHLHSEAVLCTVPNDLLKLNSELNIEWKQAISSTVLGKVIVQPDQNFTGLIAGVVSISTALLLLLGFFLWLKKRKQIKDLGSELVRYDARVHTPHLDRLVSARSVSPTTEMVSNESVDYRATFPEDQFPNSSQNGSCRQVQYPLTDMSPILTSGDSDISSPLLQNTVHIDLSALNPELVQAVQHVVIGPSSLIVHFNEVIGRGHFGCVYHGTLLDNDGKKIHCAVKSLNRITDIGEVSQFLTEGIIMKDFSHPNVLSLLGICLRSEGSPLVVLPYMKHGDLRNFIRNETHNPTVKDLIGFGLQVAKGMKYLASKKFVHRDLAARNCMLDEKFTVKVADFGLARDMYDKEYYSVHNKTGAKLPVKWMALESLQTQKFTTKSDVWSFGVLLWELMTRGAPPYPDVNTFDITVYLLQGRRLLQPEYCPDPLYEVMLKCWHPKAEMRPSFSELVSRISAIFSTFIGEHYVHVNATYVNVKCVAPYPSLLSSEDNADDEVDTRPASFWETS

[21] = Metabolic stability in human liver microsomes assessed as half-life preincubated for 10 mins followed by NADPH addition and measured upto 60 mins by LC-MS/MS analysis; assay type: ADME, Microsome; settings: time < 70 min
[22] = molecular target: Proto-oncogene tyrosine-protein kinase receptor Ret (Homo sapiens) (UniProt P07949); test: Inhibition of Ret (unknown origin) at 1 uM relative to control
Sequence of Proto-oncogene tyrosine-protein kinase receptor Ret (Homo sapiens) (P07949 whole entry): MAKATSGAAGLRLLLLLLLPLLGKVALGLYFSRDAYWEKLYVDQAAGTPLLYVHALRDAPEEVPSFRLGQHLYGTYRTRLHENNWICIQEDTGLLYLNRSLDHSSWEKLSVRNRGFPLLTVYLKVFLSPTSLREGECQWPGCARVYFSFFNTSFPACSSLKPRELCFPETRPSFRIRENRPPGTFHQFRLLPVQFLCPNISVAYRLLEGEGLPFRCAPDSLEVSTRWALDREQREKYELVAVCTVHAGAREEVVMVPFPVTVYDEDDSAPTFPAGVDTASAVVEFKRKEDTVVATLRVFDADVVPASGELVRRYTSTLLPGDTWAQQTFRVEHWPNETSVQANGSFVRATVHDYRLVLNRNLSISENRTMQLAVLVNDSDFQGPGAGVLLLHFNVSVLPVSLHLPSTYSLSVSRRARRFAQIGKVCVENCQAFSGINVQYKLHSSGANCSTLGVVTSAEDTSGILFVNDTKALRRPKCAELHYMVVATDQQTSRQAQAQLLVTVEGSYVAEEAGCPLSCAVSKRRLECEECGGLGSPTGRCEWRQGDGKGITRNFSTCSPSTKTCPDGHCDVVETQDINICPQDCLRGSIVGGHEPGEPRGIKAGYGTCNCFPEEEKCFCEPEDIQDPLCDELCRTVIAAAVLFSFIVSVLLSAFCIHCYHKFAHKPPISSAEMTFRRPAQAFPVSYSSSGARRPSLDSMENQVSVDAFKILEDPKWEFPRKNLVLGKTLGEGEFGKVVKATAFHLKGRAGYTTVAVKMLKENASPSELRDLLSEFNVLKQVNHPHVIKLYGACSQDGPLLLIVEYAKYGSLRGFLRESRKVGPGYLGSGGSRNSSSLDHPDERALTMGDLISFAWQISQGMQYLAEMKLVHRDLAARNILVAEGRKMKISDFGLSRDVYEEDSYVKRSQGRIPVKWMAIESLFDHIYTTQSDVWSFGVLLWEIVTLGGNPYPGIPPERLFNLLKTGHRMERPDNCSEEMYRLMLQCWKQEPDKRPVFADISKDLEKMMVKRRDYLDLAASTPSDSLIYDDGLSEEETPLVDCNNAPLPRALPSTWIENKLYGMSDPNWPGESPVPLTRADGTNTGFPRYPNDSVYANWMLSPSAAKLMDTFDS

[23] = Clearance in Sprague-Dawley rat at 1 mg/kg, iv measured upto 24 hrs by LC-MS/MS analysis; assay type: ADME, organism-based; settings: in vivo
[24] = test system: MSTO-211H; test: Antiproliferative activity against human MSTO-211H cells assessed as inhibition of cell growth incubated for 72 hrs by CCK-8 assay; assay type: functional
[25] = test system: BXPC-3; test: Antiproliferative activity against human BXPC-3 cells assessed as inhibition of cell growth incubated for 72 hrs by CCK-8 assay; assay type: functional
[26] = test system: KYSE-510; test: Antiproliferative activity against human KYSE-510 cells assessed as inhibition of cell growth incubated for 72 hrs by CCK-8 assay; assay type: functional
[27] = test system: SUD4; test: Antiproliferative activity against human SU-DHL-4 cells assessed as inhibition of cell growth incubated for 72 hrs by CCK-8 assay; assay type: functional; how it was run: as §1
[28] = test system: MV4-11; test: Antiproliferative activity against human MV4-11 cells assessed as inhibition of cell growth incubated for 72 hrs by CCK-8 assay; assay type: functional; how it was run: as §1
[29] = test system: U-87 MG; test: Antiproliferative activity against human U87 cells assessed as inhibition of cell growth incubated for 72 hrs by CCK-8 assay; assay type: functional, U-87MG ATCC
[30] = test system: SNU-16; test: Antiproliferative activity against human SNU-16 cells assessed as inhibition of cell growth incubated for 72 hrs by CCK-8 assay; assay type: functional; how it was run: as §1
[31] = Antiproliferative activity against human NCI-H1954 cells assessed as inhibition of cell growth incubated for 72 hrs by CCK-8 assay; assay type: functional
[32] = molecular target: Receptor-type tyrosine-protein kinase FLT3 (Homo sapiens) (UniProt P36888); test: Inhibition of Flt3 (unknown origin) at 1 uM
Sequence of Receptor-type tyrosine-protein kinase FLT3 (Homo sapiens) (P36888 whole entry): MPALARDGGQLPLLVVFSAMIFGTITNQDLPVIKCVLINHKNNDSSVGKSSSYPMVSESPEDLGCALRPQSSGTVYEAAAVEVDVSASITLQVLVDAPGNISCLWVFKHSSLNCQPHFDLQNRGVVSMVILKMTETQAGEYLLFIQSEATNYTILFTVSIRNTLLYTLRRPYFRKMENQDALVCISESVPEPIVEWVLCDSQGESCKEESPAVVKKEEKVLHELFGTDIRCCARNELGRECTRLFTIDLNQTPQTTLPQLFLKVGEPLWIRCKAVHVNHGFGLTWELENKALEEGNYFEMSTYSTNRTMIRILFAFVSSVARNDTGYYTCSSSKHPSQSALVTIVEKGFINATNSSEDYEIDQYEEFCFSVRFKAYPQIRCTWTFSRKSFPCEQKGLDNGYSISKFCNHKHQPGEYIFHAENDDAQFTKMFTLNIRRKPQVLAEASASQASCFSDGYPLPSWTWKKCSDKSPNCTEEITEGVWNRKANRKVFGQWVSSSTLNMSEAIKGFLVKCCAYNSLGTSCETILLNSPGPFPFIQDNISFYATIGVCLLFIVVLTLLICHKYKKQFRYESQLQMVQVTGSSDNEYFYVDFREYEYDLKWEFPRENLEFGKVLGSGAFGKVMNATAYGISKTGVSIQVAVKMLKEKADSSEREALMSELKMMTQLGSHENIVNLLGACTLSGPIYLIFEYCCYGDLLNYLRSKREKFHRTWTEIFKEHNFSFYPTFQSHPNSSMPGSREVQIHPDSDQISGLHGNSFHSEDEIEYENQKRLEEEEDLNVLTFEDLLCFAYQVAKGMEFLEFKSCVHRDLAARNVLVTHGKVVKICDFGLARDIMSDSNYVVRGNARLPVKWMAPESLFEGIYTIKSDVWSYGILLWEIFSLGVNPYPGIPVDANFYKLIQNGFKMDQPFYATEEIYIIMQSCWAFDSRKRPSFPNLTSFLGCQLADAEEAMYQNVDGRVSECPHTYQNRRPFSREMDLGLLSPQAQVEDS

CC(C)n1cnc(-c2ccccc2Nc2nc(Nc3ccc(N(C)C4CCN(C)CC4)cc3)ncc2Cl)n1
half-life [1]: 6.45 h | CC50 [2]: 1.34 µM | CC50 [3]: 1.15 µM | CLint scaled [4]: 2.03 L/h/kg | CC50 [5]: 0.0812 µM | CLint scaled [6]: 1.72 L/h/kg | CC50 [7]: 0.138 µM | CC50 [8]: 0.224 µM | half-life [9]: 6.6 h | CC50 [10]: 0.349 µM | CC50 [11]: 0.457 µM | CC50 [12]: 23.9 µM | inhibition [13]: 70% | half-life [14]: 0.472 h | CC50 [15]: 0.493 µM | CC50 [16]: 0.107 µM | CC50 [17]: 0.356 µM | CC50 [18]: 0.107 µM | CC50 [19]: 0.119 µM | inhibition [20]: 70% | half-life [21]: 1.01 h | inhibition [22]: 70% | clearance [23]: 2.2 L/h/kg | CC50 [24]: 0.451 µM | CC50 [25]: 0.382 µM | CC50 [26]: 0.117 µM | CC50 [27]: 0.0359 µM | CC50 [28]: 0.066 µM | CC50 [29]: 3.01 µM | CC50 [30]: 0.149 µM | CC50 [31]: 1.21 µM | inhibition [32]: Active
